Molecules are shown by their SMILES. In brackets after ≈: the same amount, converted by molar mass. *1 amine or outer side, *2 acyl side, *3 side chain or, on linkers, in order; H or OH if unused. Where a SMILES comes first, the peptide text is derived from it. Bridges are numbered along the chain shown (N, C = ends). [ ]: non-standard residue; d: D form. The star is where a group is joined. hTyr(3S-OH,4S-OH,3'-OSO3H) = N[C@H](C(=O)O)[C@H](O)[C@@H](O)c1ccc(O)c(OS(=O)(=O)O)c1; Orn(4R-OH,5R-OH) = O=C([C@H](C[C@@H](O)[C@@H](O)N[*:3])N[*:1])[*:2]; Pro(3S-OH,4S-Me) = C[C@H]1CN[C@H](C(=O)O)[C@H]1O; X1 = CCCCCOc1ccc(-c2cc(-c3ccc(C(=O)*)cc3)no2)cc1; Gln(3R-OH) = NC(=O)C[C@@H](O)[C@H](N)C(=O)O; Hyp = O=C(O)[C@@H]1C[C@@H](O)CN1

A short description of data set [1]: Ratio of AUC in ICR/Swiss neutropenic mouse at static dose of 2.84 mg/kg, ip after 24 hrs to MIC for Candida albicans isolate 98-210. The data set is classed as functional. Conditions: route intraperitoneal.
The nature of data set [2]: Ratio of AUC in ICR/Swiss neutropenic mouse at static dose of 0.41 mg/kg, ip after 24 hrs to MIC for Candida glabrata isolate 33609. The class given is functional. Conditions: route intraperitoneal.
Data set [3] in a line: Ratio of AUC in ICR/Swiss neutropenic mouse at 1-Log kill dose of 2.36 mg/kg, ip after 24 hrs to MIC for Candida albicans isolate 580. The data set is classed as functional. Conditions: route intraperitoneal.
The nature of data set [4]: Ratio of AUC in ICR/Swiss neutropenic mouse at 1-Log kill dose of 1.69 mg/kg, ip after 24 hrs to MIC for Candida glabrata isolate 32930. The data set is classed as functional. Conditions: route intraperitoneal.
A short description of data set [5]: Ratio of fAUC in ICR/Swiss neutropenic mouse at 1-Log kill dose of 20.6 mg/kg, ip after 24 hrs to MIC for Candida glabrata isolate 37661. Conditions: route intraperitoneal. The class given is functional.
A short description of data set [6]: Ratio of fAUC in ICR/Swiss neutropenic mouse at 1-Log kill dose of 1.40 mg/kg, ip after 24 hrs to MIC for Candida glabrata isolate 33609. The data set is classed as functional. Conditions: dose 1.4 mg/kg; route intraperitoneal.
The test system of data set [7] is Nakaseomyces glabratus. Put plainly: Antifungal activity against Candida glabrata. The data set is classed as functional. Summed up:
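Broth microdilution MIC per CLSI M27-A2. Two endpoints were read against the drug-free control well: partial inhibition (M1, CLSI recommended) and complete inhibition (M2). Tests were run in duplicate on four separate occasions, and the value is the mean.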

Data set [8] can be described thus: AUC (0 to infinity) in Candida infected ICR/Swiss neutropenic mouse at 5 mg/kg, ip. Conditions: plasma. On the set-up: dose 5 mg/kg, route intraperitoneal, time infinity. The class given is ADME, organism-based. Summed up: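 Single intraperitoneal micafungin doses (80, 20, 5 mg/kg in 0.2 ml, 0.15 M NaCl) given to infected neutropenic mice. Serum was taken from 3 mice per time point at 1, 2, 4, 6, 8, 12, 24 and 48 h. Drug was measured by microbiologic assay with C. albicans K1 (LLOQ 0.12 μg/ml). Noncompartmental analysis; half-life by nonlinear least squares; AUC by trapezoidal rule.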

Data set [9] deals with Nakaseomyces glabratus. Kind of data set: Fungistatic activity against Candida glabrata isolate 34341 infected in ICR/Swiss neutropenic mouse after 24 hrs. The class given is functional. The method, boiled down:
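Neutropenic female ICR/Swiss mice received cyclophosphamide sc at 150 mg/kg on day −4, 100 mg/kg on day −1 and 100 mg/kg on day +2. Mice were infected iv via the tail vein, and ip micafungin in 0.15 M NaCl started 2 h later. Six dose levels from 0.078 to 80 mg/kg/24 h were given q24h for 4 days, 3 mice per dose. Kidney CFU were counted at 96 h. The static dose was derived from a sigmoid Emax (Hill) fit.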

With `CCCCCOc1ccc(-c2cc(-c3ccc(C(=O)N[C@H]4C[C@@H](O)[C@@H](O)NC(=O)[C@@H]5[C@@H](O)[C@@H](C)CN5C(=O)[C@H]([C@H](O)CC(N)=O)NC(=O)[C@H]([C@H](O)[C@@H](O)c5ccc(O)c(OS(=O)(=O)O)c5)NC(=O)[C@@H]5C[C@@H](O)CN5C(=O)[C@H]([C@@H](C)O)NC4=O)cc3)no2)cc1` [MICAFUNGIN] (X1-[Orn(4R-OH,5R-OH)]T[Hyp][hTyr(3S-OH,4S-OH,3'-OSO3H)][Gln(3R-OH)][Pro(3S-OH,4S-Me)]; lactam 1-C), the RatioAUC/MIC is recorded as 5200 in data set [1], 753 in data set [2], 1686 in data set [3] and 3107 in data set [4]. For the same compound, the figures for the fAUC/MIC in data set [5] and in data set [6] were 5.2 and 6.5, respectively. Also, in the data set on Nakaseomyces glabratus [7], the MIC50 stood at 0.015 µg/mL (≈ 0.0118 µM). In the data set with Nakaseomyces glabratus [7], the MIC90 came out at 0.015 µg/mL (≈ 0.0118 µM). Moreover, the AUC(0-inf) in data set [8] was 138 µg·h/mL. The compound also gave an Activity in the data set on Nakaseomyces glabratus [9] of 2.18 mg/kg.
